This is an account of results in ChEMBL document CHEMBL4619741, “Screening of chalcone analogs with anti-depressant, anti-inflammatory, analgesic, and COX-2-inhibiting effects” (Bioorg Med Chem Lett, 2020).

Activity calls are given as the source filed them. The calls are words filed in the database; no cut-off is given here.

In assay [1] the test system is Mus musculus. The assay can be described thus: Antidepressant activity in mouse assessed as immobility time at 30 mg/kg, ip by forced swimming test (reference value: 172.3 +/- 9.67 sec). The assay is classed as functional.
Assay [2] deals with Mus musculus. Nature of the assay: Antidepressant activity in mouse assessed as reduction in duration of immobility at 30 mg/kg, ip relative to control. The assay is classed as functional.
Assay [3] concerns Mus musculus. The assay can be described thus: Antiinflammatory activity against dimethylbenzene-induced ear edema mouse model assessed as inhibition of ear edema at 30 mg/kg, ip pretreated with compounds followed by dimethylbenzene challenge relative to control. The assay is classed as functional. In short, it runs like this: (§1)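 Intraperitoneal dosing (test agents 30 mg/kg, reference 3 mg/kg) given before topical dimethylbenzene to mouse ear. Ear inflammation was measured by weight (mg), and inhibition was expressed as percent versus control at 60 min.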

For assay [4], the system named is Mus musculus. Nature of the assay: Antiinflammatory activity against dimethylbenzene-induced ear edema mouse model assessed as inhibition of ear edema at 3 mg/kg, ip pretreated with compounds followed by dimethylbenzene challenge relative to control. It is filed as functional. In short, it runs like this: as §1
In assay [5] the test system is Mus musculus. Nature of the assay: Analgesic activity in mouse assessed as inhibition of acetic acid-induced writhing at 3 mg/kg, ip relative to control. It is filed as functional. (Writhing tests count abdominal constrictions after an irritant is injected.)
Assay [6] concerns Mus musculus. Nature of the assay: Antidepressant activity in mouse assessed as increase in serotonin level at 30 mg/kg, ip. It is filed as functional, organism-based. In short, it runs like this: (§2)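 Mice under stress treated intraperitoneally (30 mg/kg), alongside normal-vehicle and stress-vehicle groups; serotonin, norepinephrine and dopamine levels measured; n = 8 per group; values as mean ± SEM; significance tested against stress vehicle and normal vehicle.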

Assay [7] relates to Mus musculus. Nature of the assay: Antidepressant activity in mouse assessed as change in norepinephrine level at 30 mg/kg, ip. The assay is classed as functional, organism-based. In short, it runs like this: as §2
Assay [8] concerns Mus musculus. Nature of the assay: Antidepressant activity in mouse assessed as change in dopamine level at 30 mg/kg, ip. It is filed as functional, organism-based. In short, it runs like this:
as §2

The target of assay [9] is T1, Prostaglandin G/H synthase 1 (Ovis aries, UniProt P05979).
T1 sequence (P05979 whole entry): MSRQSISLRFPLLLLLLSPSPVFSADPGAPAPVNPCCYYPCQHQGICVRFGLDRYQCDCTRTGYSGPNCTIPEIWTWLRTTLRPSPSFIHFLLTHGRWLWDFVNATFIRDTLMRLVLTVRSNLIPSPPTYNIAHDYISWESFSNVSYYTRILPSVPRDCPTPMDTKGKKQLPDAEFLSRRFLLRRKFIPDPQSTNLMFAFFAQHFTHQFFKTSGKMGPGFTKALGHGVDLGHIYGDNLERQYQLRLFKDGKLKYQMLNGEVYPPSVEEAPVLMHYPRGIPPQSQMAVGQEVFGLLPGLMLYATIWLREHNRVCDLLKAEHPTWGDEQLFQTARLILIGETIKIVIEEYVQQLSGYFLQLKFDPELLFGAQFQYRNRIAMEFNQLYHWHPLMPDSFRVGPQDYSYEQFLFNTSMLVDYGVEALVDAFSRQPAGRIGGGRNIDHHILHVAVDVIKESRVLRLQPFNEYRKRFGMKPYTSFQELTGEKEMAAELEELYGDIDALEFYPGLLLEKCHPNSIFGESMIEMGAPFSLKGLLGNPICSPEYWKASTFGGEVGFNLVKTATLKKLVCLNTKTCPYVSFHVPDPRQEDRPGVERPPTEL
Nature of the assay: Inhibition of ovine COX1 by ELISA. In short, it runs like this: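 Ovine COX-1 inhibition followed through enzyme peroxidase activity with a colorimetric enzyme immunoassay kit; IC50 values determined; mean and SD of three measurements.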
In general terms: ELISA stands for enzyme-linked immunosorbent assay.

In assay [10] the test system is Mus musculus. Nature of the assay: Antidepressant activity in mouse assessed as immobility time at 3 mg/kg, ip by forced swimming test (reference value: 172.3 +/- 9.67 sec). It is filed as functional.
Assay [11] deals with Mus musculus. The assay can be described thus: Antidepressant activity in mouse assessed as reduction in duration of immobility at 3 mg/kg, ip relative to control. It is filed as functional.
Assay [12] has as its system Mus musculus. The assay can be described thus: Antidepressant activity in mouse assessed as increase in serotonin level at 3 mg/kg, ip. It is filed as functional, organism-based.
Assay [13] has as its system Mus musculus. The assay can be described thus: Antidepressant activity in mouse assessed as change in norepinephrine level at 3 mg/kg, ip. It is filed as functional, organism-based.
Assay [14] concerns Mus musculus. The assay can be described thus: Antidepressant activity in mouse assessed as change in dopamine level at 3 mg/kg, ip. It is filed as functional, organism-based.

The inhibition in vivo is the change of the read-out against control, counted positive when it falls. On to `Cc1nc2ccccc2c(-c2ccccc2)c1C(=O)/C=C/c1cccc(F)c1`, for which the Time in the assay on Mus musculus [1] is listed as 38.3 s. In addition, the inhibition in vivo at 30 mg/kg in the assay on Mus musculus [2] is 77.8%; in the assay with Mus musculus [3] it was 69.2%.

`COc1ccc2c(c1)c(CC(=O)O)c(C)n2C(=O)c1ccc(Cl)cc1` [INDOMETHACIN]: the inhibition in vivo at 3 mg/kg worked out at 51.1% with Mus musculus [4] and 78.3% in the assay on Mus musculus [5].

With `Cc1nc2ccccc2c(-c2ccccc2)c1C(=O)/C=C/c1c(Cl)cccc1Cl`, the Time in the assay with Mus musculus [1] is listed as 52 s. For the same compound, the inhibition in vivo at 30 mg/kg with Mus musculus [3] was 46.7%.

Take `COc1ccc(/C=C/C(=O)c2c(C)nc3ccccc3c2-c2ccccc2)cc1`: the Time in the assay with Mus musculus [1] was 83.5 s. Further, in the assay on Mus musculus [3], the inhibition in vivo at 30 mg/kg turned out to be 66.7%.

As usually defined, the IC50 is the point on the concentration scale where inhibition reaches its midpoint. Read a low IC50 as inhibition by little substance. Consider `Cc1nc2ccccc2c(-c2ccccc2)c1C(=O)/C=C/c1ccc(C(C)C)cc1`, for which, in the assay on Mus musculus [1], the Time amounted to 22.8 s. For the same compound, the inhibition in vivo at 30 mg/kg in the assay with Mus musculus [2] is 86.8%; in the assay with Mus musculus [3], 76.8%. Moreover, in the assay on Mus musculus [6], the result was Active. For the same compound, the outcome in the assay on Mus musculus [7] and in the assay with Mus musculus [8] was inactive. Further, in assay [9], 8.95 µM corresponded to half-maximal inhibition (IC50).

As to `Cc1cccc(/C=C/C(=O)c2c(C)nc3ccccc3c2-c2ccccc2)c1`, the Time in the assay with Mus musculus [1] amounted to 57.5 s. Also, in the assay with Mus musculus [3], the inhibition in vivo at 30 mg/kg stood at 67.1%.

Consider `Cc1nc2ccccc2c(-c2ccccc2)c1C(=O)/C=C/c1ccccc1Cl`, for which, in the assay with Mus musculus [1], the Time was determined as 136.3 s. Besides, the inhibition in vivo at 30 mg/kg in the assay on Mus musculus [3] came out at 73.2%.

Turning to `CNCCC(Oc1ccc(C(F)(F)F)cc1)c1ccccc1` (stereo unspecified) [FLUOXETINE], the Time in the assay on Mus musculus [10] amounted to 88.1 s. The inhibition in vivo at 3 mg/kg with Mus musculus [11] amounted to 48.9%. Moreover, the outcome in the assay on Mus musculus [12] was Active. Moreover, the result with Mus musculus [13] and in the assay with Mus musculus [14] was inactive.

For `COc1ccc(/C=C/C(=O)c2c(C)nc3ccccc3c2-c2ccccc2)cc1O`, the Time with Mus musculus [1] amounted to 52.3 s. Further, the inhibition in vivo at 30 mg/kg with Mus musculus [3] came out at 65.5%.

Regarding `Cc1nc2ccccc2c(-c2ccccc2)c1C(=O)/C=C/c1cccc(Br)c1`, the Time in the assay with Mus musculus [1] was found to be 13.8 s. Moreover, the inhibition in vivo at 30 mg/kg with Mus musculus [2] amounted to 92%; with Mus musculus [3] it was 72.9%.

For `Cc1nc2ccccc2c(-c2ccccc2)c1C(=O)/C=C/c1ccccc1Br`, the Time with Mus musculus [1] is on record as 60.3 s. For the same compound, the inhibition in vivo at 30 mg/kg with Mus musculus [3] was determined as 55%.

Turning to `Cc1nc2ccccc2c(-c2ccccc2)c1C(=O)/C=C/c1cccc(O)c1`, the Time in the assay with Mus musculus [1] is 32.8 s. Further, the inhibition in vivo at 30 mg/kg in the assay on Mus musculus [2] was found to be 80%; in the assay with Mus musculus [3] it was 65.2%.

As for `Cc1nc2ccccc2c(-c2ccccc2)c1C(=O)/C=C/c1ccc(Cl)cc1`, the Time with Mus musculus [1] was found to be 29.3 s. In addition, the inhibition in vivo at 30 mg/kg in the assay on Mus musculus [2] is 83%; with Mus musculus [3], 85.5%.

Turning to `Cc1nc2ccccc2c(-c2ccccc2)c1C(=O)/C=C/c1ccc(Br)cc1`, the Time in the assay with Mus musculus [1] is 75.8 s. In the assay on Mus musculus [3], the inhibition in vivo at 30 mg/kg turned out to be 74.1%.

Turning to `Cc1nc2ccccc2c(-c2ccccc2)c1C(=O)/C=C/c1ccc(N(C)C)cc1`, the Time in the assay on Mus musculus [1] was found to be 47.5 s. Also, in the assay on Mus musculus [3], the inhibition in vivo at 30 mg/kg is 69.7%.

For the compound `Cc1nc2ccccc2c(-c2ccccc2)c1C(=O)/C=C/c1ccccc1F`, in the assay on Mus musculus [1], the Time is 49.3 s. Also, the inhibition in vivo at 30 mg/kg with Mus musculus [3] came to 81.2%.

Take `Cc1ccc(/C=C/C(=O)c2c(C)nc3ccccc3c2-c2ccccc2)cc1`: the Time in the assay with Mus musculus [1] came to 63 s. For the same compound, the inhibition in vivo at 30 mg/kg in the assay on Mus musculus [3] came to 61.3%.

Consider `COc1cccc(/C=C/C(=O)c2c(C)nc3ccccc3c2-c2ccccc2)c1`, for which, in the assay with Mus musculus [1], the Time is reported as 48.5 s. The inhibition in vivo at 30 mg/kg in the assay on Mus musculus [3] was 74.6%.

For `COc1ccccc1/C=C/C(=O)c1c(C)nc2ccccc2c1-c1ccccc1`, in the assay with Mus musculus [1], the Time is 109.3 s. Also, the inhibition in vivo at 30 mg/kg in the assay on Mus musculus [3] came to 62.1%.

Regarding `Cc1nc2ccccc2c(-c2ccccc2)c1C(=O)/C=C/c1ccc([N+](=O)[O-])cc1`, the Time with Mus musculus [1] is on record as 46.8 s. For the same compound, the inhibition in vivo at 30 mg/kg is 72.8% with Mus musculus [2] and 42.9% with Mus musculus [3].

Turning to `Cc1nc2ccccc2c(-c2ccccc2)c1C(=O)/C=C/c1ccc(F)cc1F`, in the assay on Mus musculus [1], the Time was found to be 51.5 s. Further, the inhibition in vivo at 30 mg/kg with Mus musculus [3] worked out at 65.8%.

`Cc1nc2ccccc2c(-c2ccccc2)c1C(=O)/C=C/c1ccc(Cl)cc1Cl`: the Time in the assay on Mus musculus [1] turned out to be 31.5 s. Further, the inhibition in vivo at 30 mg/kg with Mus musculus [2] was 81%; in the assay on Mus musculus [3], 81.3%.

For the compound `Cc1nc2ccccc2c(-c2ccccc2)c1C(=O)/C=C/c1ccc(O)cc1`, the Time in the assay on Mus musculus [1] amounted to 79.3 s. The inhibition in vivo at 30 mg/kg with Mus musculus [3] stood at 78.8%.

With `Cc1ccccc1/C=C/C(=O)c1c(C)nc2ccccc2c1-c1ccccc1`, in the assay with Mus musculus [1], the Time worked out at 86.3 s. In addition, the inhibition in vivo at 30 mg/kg with Mus musculus [3] turned out to be 70.9%.

As for `Cc1nc2ccccc2c(-c2ccccc2)c1C(=O)/C=C/c1cccc(Cl)c1`, the Time in the assay with Mus musculus [1] is recorded as 48.5 s. Besides, in the assay on Mus musculus [3], the inhibition in vivo at 30 mg/kg came to 53.6%.

Regarding `Cc1nc2ccccc2c(-c2ccccc2)c1C(=O)/C=C/c1ccc(F)cc1`, the Time in the assay on Mus musculus [1] is listed as 25.8 s. Besides, the inhibition in vivo at 30 mg/kg in the assay with Mus musculus [2] stood at 85%; in the assay on Mus musculus [3], 88.3%. The outcome in the assay with Mus musculus [6] was Active. Moreover, the outcome in the assay on Mus musculus [7] and with Mus musculus [8] was inactive. In [9], half-maximal inhibition (IC50) required 10.2 µM.
